Reference: ChEMBL document CHEMBL1157011, “8-Sulfonyl-substituted tetrahydro-1H-pyrido[4,3-b]indoles as 5-HT6 receptor antagonists” (Eur J Med Chem, 2010)
Calls of active or inactive are those of the source. The calls are words filed in the database; no cut-off is given here.

How the values were obtained:
[1] = target: T1, 5-hydroxytryptamine receptor 6 (Homo sapiens, UniProt P50406); assay: Antagonist activity at human recombinant 5HT6 receptor expressed in HEK293 cells assessed as inhibition of serotonin-induced cAMP production by LANCE assay relative to serotonin; type: functional, cell-based
In short: (§1)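 HEK-293 cells with a tetracycline-inducible (T-Rex) human 5-HT6 receptor, grown in DMEM/10% FBS with blasticidin S and zeocin and induced with tetracycline the day before. Medium was swapped for HBSS with 1 mM MgCl2, 1 mM CaCl2, IBMX and 5 mM HEPES, pH 7.4. Compounds (0.1% DMSO) were added 15 min at RT, then 10 nM serotonin for 30 min. cAMP read by LANCE; 2 independent experiments in duplicate.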

[2] = target: D(3) dopamine receptor (Homo sapiens) (UniProt P35462); assay: Binding affinity to dopamine D3 receptor at 10 uM by radioligand displacement assay
In short: (§2)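 Target specificity panel: single-concentration competitive displacement of each target's radioligand, with compound at 1 µM or 10 µM as stated per line. Run by an outside contract lab under its internal protocols; mean ± SE, n = 2.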

[3] = target: T2, Alpha-2A adrenergic receptor (Homo sapiens) (UniProt P08913); assay: Binding affinity to adrenergic alpha2A receptor at 10 uM by radioligand displacement assay; in short: as §2
T2 sequence (whole entry): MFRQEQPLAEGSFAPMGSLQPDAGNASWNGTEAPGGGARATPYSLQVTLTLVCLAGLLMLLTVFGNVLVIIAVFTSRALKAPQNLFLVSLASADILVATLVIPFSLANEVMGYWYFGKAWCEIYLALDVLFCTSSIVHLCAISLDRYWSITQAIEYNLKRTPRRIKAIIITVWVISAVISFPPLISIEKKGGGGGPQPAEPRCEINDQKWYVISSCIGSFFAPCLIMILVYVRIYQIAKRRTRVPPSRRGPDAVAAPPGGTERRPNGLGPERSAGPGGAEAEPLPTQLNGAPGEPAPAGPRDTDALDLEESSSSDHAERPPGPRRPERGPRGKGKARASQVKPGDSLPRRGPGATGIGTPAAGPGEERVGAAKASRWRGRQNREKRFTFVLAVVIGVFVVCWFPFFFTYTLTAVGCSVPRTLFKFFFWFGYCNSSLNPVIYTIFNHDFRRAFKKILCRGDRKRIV

[4] = target: T3, Alpha-1B adrenergic receptor (Homo sapiens) (UniProt P35368); assay: Binding affinity to adrenergic Alpha-1B receptor at 10 uM by radioligand displacement assay; in short: as §2
T3 sequence (whole entry): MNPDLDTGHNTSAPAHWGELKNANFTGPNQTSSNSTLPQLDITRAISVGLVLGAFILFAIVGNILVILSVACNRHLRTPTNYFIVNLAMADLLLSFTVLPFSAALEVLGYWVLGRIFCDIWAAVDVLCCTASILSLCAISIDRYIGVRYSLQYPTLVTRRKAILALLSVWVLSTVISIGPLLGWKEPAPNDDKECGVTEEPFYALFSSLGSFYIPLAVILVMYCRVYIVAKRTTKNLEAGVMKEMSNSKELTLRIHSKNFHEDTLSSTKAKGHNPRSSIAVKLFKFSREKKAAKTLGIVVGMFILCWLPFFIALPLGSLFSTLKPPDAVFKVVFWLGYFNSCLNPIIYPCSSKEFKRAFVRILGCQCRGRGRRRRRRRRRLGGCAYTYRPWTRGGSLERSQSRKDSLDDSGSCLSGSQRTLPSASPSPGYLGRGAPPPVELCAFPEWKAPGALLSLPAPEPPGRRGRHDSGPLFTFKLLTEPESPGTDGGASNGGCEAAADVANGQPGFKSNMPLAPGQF

[5] = target: Sodium-dependent dopamine transporter (Homo sapiens) (UniProt Q01959); assay: Binding affinity to dopamine transporter at 10 uM by radioligand displacement assay; in short: as §2
[6] = target: T1, 5-hydroxytryptamine receptor 6; assay: Binding affinity to human recombinant 5HT6 receptor by radioligand displacement assay
In short: (§3)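 Competitive displacement of the corresponding radioligand, run by an outside contract lab under its internal protocols. Data from one representative experiment in duplicate.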

[7] = target: Sigma non-opioid intracellular receptor 1 (Homo sapiens) (UniProt Q99720); assay: Binding affinity to sigma 1 receptor at 10 uM by radioligand displacement assay; in short: as §2
[8] = target: T4, Alpha-1A adrenergic receptor (Homo sapiens) (UniProt P35348); assay: Binding affinity to adrenergic alpha1A receptor at 10 uM by radioligand displacement assay; in short: as §2
T4 sequence (whole entry): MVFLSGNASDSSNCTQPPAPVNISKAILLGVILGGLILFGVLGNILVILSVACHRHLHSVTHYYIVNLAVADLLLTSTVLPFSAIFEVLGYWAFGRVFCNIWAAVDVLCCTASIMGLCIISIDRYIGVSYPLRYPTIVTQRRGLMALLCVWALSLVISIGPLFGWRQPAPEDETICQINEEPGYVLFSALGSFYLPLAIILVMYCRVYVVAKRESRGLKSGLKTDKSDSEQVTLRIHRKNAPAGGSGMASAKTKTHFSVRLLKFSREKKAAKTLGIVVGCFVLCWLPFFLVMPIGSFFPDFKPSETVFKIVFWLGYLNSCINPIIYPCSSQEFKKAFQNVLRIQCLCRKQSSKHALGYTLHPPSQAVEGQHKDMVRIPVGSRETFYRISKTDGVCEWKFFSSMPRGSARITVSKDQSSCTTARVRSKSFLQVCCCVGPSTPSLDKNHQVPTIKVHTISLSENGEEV

[9] = target: T5, Alpha-1D adrenergic receptor (Homo sapiens) (UniProt P25100); assay: Binding affinity to adrenergic Alpha-1D receptor at 10 uM by radioligand displacement assay; in short: as §2
T5 sequence (whole entry): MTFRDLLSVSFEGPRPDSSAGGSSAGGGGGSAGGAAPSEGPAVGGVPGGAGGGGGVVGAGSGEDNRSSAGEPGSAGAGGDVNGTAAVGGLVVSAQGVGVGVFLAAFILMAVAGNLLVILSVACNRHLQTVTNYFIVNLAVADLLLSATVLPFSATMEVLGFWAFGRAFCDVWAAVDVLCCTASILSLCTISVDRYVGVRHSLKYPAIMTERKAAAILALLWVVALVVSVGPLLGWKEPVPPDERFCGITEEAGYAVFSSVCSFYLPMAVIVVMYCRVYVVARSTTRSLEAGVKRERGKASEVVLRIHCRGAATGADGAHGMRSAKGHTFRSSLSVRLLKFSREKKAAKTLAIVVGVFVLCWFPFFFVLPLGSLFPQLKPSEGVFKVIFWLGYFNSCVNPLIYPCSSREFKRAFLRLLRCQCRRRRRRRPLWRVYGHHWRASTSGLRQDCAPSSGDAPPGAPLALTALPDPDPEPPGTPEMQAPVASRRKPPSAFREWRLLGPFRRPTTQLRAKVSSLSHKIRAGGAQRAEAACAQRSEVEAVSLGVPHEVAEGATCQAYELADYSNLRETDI

[10] = target: Sodium-dependent noradrenaline transporter (Homo sapiens) (UniProt P23975); assay: Binding affinity to norepinephrine transporter at 10 uM by radioligand displacement assay; in short: as §2
[11] = target: T1, 5-hydroxytryptamine receptor 6; assay: Antagonist activity at human recombinant 5HT6 receptor expressed in HEK293 cells assessed as inhibition of serotonin-induced cAMP production by LANCE assay; type: functional, cell-based; conditions: hek293; in short: as §1
[12] = Binding affinity to glycine transporter at 1 uM by radioligand displacement assay; in short: as §2
[13] = target: T1, 5-hydroxytryptamine receptor 6; assay: Binding affinity to human recombinant 5HT6 receptor at 1 uM by radioligand displacement assay; in short: as §2
[14] = target: T6, 5-hydroxytryptamine receptor 7 (Homo sapiens, UniProt P34969); assay: Binding affinity to 5HT7 receptor at 1 uM by radioligand displacement assay; in short: as §2
[15] = target: 5-hydroxytryptamine receptor 2A (Homo sapiens) (UniProt P28223); assay: Binding affinity to 5HT2A receptor at 1 uM by radioligand displacement assay; in short: as §2
[16] = target: Sigma non-opioid intracellular receptor 1 (Homo sapiens) (UniProt Q99720); assay: Binding affinity to sigma 1 receptor at 1 uM by radioligand displacement assay; in short: as §2
[17] = target: 5-hydroxytryptamine receptor 2B (Homo sapiens) (UniProt P41595); assay: Binding affinity to 5HT2B receptor at 1 uM by radioligand displacement assay; in short: as §2
[18] = target: T4, Alpha-1A adrenergic receptor (Homo sapiens); assay: Binding affinity to adrenergic alpha1A receptor at 1 uM by radioligand displacement assay; in short: as §2
[19] = Binding affinity to L-type calcium channel at 1 uM by radioligand displacement assay; in short: as §2
[20] = target: T3, Alpha-1B adrenergic receptor (Homo sapiens); assay: Binding affinity to adrenergic Alpha-1B receptor at 1 uM by radioligand displacement assay; in short: as §2
[21] = target: D(3) dopamine receptor (Homo sapiens) (UniProt P35462); assay: Binding affinity to dopamine D3 receptor at 1 uM by radioligand displacement assay; in short: as §2
[22] = target: T6, 5-hydroxytryptamine receptor 7; assay: Binding affinity to 5HT7 receptor by radioligand displacement assay; in short: as §3
[23] = target: T7, 5-hydroxytryptamine receptor 2C (Homo sapiens) (UniProt P28335); assay: Binding affinity to 5HT2C receptor at 1 uM by radioligand displacement assay; in short: as §2
T7 sequence (whole entry): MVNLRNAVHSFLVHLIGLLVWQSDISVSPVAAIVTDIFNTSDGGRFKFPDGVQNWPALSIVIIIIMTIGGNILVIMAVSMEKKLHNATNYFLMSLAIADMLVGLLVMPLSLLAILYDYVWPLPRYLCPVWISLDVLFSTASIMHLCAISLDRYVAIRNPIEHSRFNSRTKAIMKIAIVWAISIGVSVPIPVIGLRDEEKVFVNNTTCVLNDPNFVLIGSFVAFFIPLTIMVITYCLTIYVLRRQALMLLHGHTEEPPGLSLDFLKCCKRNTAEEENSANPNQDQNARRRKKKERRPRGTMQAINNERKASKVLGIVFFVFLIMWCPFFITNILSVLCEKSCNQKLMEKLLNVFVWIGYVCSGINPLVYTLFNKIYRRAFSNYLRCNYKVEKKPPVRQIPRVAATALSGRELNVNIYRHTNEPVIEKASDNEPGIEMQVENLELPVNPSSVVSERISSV

[24] = target: T8, 5-hydroxytryptamine receptor 2C (Homo sapiens, UniProt P28335); assay: (§4) Binding affinity to 5HT2C receptor by radioligand displacement assay; in short: as §3
T8 sequence (P28335 whole entry): T7 sequence (whole entry)

[25] = target: T7, 5-hydroxytryptamine receptor 2C (Homo sapiens); assay: as §4; in short: as §3
[26] = target: T9, 5-hydroxytryptamine receptor 1A (Homo sapiens, UniProt P08908); assay: Binding affinity to 5HT1A receptor by radioligand displacement assay
T9 sequence (P08908 whole entry): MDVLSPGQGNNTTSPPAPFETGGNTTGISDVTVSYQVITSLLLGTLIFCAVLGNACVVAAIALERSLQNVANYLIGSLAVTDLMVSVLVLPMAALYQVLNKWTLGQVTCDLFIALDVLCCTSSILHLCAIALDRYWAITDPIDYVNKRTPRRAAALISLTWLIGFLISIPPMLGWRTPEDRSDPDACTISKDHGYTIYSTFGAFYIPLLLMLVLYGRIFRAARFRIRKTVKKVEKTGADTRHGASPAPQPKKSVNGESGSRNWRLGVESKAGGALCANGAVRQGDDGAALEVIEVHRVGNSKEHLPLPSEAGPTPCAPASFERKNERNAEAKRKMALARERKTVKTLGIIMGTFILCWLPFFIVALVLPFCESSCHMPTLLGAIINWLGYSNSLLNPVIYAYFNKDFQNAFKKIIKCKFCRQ

[27] = target: T5, Alpha-1D adrenergic receptor (Homo sapiens); assay: Binding affinity to adrenergic Alpha-1D receptor at 1 uM by radioligand displacement assay; in short: as §2
[28] = target: T2, Alpha-2A adrenergic receptor (Homo sapiens); assay: Binding affinity to adrenergic alpha2A receptor at 1 uM by radioligand displacement assay; in short: as §2
[29] = target: Sodium-dependent noradrenaline transporter (Homo sapiens) (UniProt P23975); assay: Binding affinity to norepinephrine transporter at 1 uM by radioligand displacement assay; in short: as §2

T6 sequence (P34969 whole entry): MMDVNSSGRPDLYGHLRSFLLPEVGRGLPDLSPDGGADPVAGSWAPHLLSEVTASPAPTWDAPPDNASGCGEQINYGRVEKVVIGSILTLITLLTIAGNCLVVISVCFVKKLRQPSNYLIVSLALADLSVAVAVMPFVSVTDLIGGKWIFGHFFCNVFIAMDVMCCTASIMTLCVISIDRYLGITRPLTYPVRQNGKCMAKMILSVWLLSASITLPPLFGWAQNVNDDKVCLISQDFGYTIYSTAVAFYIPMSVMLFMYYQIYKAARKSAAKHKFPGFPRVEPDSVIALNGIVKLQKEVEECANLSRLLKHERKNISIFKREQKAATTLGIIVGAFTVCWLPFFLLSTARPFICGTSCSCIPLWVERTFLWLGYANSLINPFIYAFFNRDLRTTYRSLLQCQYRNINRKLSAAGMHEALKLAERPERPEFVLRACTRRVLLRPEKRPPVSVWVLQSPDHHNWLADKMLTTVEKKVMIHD
T1 sequence (P50406 whole entry): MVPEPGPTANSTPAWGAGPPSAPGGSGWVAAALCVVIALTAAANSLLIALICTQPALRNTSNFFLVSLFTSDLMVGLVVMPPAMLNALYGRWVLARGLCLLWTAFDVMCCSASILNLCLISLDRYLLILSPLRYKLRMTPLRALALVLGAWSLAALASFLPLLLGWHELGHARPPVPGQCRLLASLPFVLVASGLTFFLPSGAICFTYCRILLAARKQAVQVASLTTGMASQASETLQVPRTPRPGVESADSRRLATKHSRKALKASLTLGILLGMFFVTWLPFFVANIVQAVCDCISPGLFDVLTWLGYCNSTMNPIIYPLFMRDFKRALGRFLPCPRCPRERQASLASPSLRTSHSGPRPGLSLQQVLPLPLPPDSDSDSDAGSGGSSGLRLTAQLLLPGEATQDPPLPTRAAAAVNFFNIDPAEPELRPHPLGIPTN
D(3) dopamine receptor (Homo sapiens), sequence (P35462 whole entry): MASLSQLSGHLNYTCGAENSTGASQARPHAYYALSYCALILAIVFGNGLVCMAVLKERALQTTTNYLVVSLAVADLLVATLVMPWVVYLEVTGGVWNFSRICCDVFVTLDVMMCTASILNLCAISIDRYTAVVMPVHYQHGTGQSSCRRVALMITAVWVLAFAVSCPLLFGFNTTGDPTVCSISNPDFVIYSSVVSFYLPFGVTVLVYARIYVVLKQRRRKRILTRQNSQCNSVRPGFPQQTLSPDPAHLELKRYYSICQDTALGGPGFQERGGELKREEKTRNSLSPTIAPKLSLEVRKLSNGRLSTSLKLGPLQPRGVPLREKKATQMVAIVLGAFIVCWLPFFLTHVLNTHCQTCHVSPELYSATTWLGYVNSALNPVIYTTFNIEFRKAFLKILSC
Sodium-dependent noradrenaline transporter (Homo sapiens), sequence (P23975 whole entry): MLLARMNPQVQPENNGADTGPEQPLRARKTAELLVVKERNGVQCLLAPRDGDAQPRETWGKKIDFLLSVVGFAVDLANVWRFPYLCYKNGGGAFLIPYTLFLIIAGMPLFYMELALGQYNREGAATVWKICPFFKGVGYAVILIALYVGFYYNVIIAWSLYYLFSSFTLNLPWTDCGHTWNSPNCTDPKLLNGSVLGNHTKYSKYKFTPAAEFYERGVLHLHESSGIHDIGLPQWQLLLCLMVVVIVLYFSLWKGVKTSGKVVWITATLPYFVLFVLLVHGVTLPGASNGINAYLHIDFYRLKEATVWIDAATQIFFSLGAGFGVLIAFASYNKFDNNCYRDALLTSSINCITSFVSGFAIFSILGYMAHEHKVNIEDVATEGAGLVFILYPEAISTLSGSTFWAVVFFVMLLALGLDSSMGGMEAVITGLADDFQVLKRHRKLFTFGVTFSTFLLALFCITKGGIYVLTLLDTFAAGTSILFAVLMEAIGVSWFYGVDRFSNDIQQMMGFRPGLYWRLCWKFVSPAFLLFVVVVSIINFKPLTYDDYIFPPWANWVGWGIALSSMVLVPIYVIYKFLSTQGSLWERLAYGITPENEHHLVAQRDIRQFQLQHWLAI
Sigma non-opioid intracellular receptor 1 (Homo sapiens), sequence (Q99720 whole entry): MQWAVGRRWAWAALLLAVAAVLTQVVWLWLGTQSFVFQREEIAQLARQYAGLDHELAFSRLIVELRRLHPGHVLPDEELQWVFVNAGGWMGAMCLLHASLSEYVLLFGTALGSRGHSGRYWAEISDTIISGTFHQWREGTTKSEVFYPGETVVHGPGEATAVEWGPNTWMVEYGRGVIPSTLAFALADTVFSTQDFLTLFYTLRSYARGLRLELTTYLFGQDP
5-hydroxytryptamine receptor 2A (Homo sapiens), sequence (P28223 whole entry): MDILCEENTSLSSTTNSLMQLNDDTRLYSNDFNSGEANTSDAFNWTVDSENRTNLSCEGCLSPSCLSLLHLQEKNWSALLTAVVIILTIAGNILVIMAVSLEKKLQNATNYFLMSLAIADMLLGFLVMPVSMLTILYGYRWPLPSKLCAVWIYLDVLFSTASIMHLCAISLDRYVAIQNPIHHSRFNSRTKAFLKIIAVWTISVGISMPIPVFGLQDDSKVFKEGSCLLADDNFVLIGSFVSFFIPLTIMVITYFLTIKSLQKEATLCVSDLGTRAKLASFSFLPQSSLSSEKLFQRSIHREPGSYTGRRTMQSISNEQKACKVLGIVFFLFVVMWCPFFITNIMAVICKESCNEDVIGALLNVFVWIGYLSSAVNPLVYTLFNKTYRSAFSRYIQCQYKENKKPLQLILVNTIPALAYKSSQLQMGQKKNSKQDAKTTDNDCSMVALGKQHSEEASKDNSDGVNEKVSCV
5-hydroxytryptamine receptor 2B (Homo sapiens), sequence (P41595 whole entry): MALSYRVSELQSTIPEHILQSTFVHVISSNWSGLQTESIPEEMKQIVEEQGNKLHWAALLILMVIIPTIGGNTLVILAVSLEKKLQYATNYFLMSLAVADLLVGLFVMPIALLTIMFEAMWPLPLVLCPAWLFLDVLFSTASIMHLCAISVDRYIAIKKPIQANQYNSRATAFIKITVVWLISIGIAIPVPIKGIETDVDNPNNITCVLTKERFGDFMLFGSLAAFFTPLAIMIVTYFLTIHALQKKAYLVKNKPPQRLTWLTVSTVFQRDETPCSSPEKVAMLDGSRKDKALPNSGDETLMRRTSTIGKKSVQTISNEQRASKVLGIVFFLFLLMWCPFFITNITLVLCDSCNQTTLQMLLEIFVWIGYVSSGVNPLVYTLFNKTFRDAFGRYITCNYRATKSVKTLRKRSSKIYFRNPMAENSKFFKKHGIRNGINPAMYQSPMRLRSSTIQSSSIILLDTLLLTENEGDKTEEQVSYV
Sodium-dependent dopamine transporter (Homo sapiens), sequence (Q01959 whole entry): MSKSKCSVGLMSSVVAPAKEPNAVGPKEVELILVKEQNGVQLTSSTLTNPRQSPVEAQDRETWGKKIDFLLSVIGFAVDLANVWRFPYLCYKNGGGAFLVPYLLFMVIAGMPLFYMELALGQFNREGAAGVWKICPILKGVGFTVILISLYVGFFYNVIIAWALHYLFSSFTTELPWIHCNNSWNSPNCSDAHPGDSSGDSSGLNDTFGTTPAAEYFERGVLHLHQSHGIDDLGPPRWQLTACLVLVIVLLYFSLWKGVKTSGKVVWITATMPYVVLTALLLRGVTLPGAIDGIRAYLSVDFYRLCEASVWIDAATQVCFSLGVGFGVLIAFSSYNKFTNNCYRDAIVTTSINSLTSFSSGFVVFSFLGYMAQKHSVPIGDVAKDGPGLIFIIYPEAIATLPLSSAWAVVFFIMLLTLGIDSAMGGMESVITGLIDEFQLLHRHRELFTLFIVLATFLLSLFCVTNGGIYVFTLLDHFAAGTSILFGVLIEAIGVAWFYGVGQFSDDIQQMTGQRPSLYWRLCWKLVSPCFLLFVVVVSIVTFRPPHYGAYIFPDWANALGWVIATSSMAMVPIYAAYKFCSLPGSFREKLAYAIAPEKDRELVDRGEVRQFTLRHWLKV

`CN1CCc2[nH]c3ccc(S(=O)(=O)c4cccc(F)c4)cc3c2C1` gave an Imax [1] of 100%.

For `CN1CCc2c(c3cc(S(=O)(=O)c4ccccc4)ccc3n2C)C1`, the Activity [2] was “Active”, the Imax [1] was 100% and the Activity [3] was “Active”. For the same compound, the Activity [4] was “Active”, the Activity [5] was “Active” and the Ki [6] was 5.7 nM. The Activity [7] was “Active”, the Activity [8] was “Active” and the Activity [9] was “Active”. The Activity [10] was “Active”.

In the case of `CN1CCc2c(c3cc(S(C)(=O)=O)ccc3n2C)C1.Cl`, the IC50 [11] is reported as “Not Active”.

`CN1CCN(S(=O)(=O)c2ccc3[nH]c4c(c3c2)CN(C)CC4)CC1` gave an Imax [1] of 100%.

With `CN1CCc2c(c3cc(S(=O)(=O)c4ccccc4)ccc3n2CCc2ccccn2)C1` the Imax [1] was 100%.

`CN1CCc2[nH]c3ccc(S(=O)(=O)Nc4cccc(F)c4)cc3c2C1` showed an Activity [12] of 20%, an Activity [13] of 80% and an Imax [1] of 100%. The Activity [14] was 80%, the Activity [15] was 80% and the Activity [16] was 60%. The Activity [17] was 80%, the Activity [18] was 20% and the Activity [6] was “Dose-dependent effect”. It also gave a Ki [6] of 2.1 nM, an Activity [19] of 27% and an Activity [20] of 37%. For the same compound, the Activity [21] was 35%, the Activity [22] was “Dose-dependent effect” and the Ki [22] was 42 nM. The Activity [23] was 80%, the Ki [24] was 39 nM and the Activity [25] was “Dose-dependent effect”. It also gave a Ki [26] of 7 nM, an Activity [27] of 29% and an Activity [28] of 60%. It also gave an Activity [29] of 15%.
